Bioassay records deposited in PubChem by Sanford-Burnham Center for Chemical Genomics.
Rows were chosen to be rich in hits. Some 1.7% of all compounds tested hit in one or more screens of this group.
MLLE-PAM2 inh – blocks PAM2 peptide binding to the PABP1 MLLE domain | GST-MLLE / FITC-PAM2 fluorescence polarization | inhibition, % at 20 µM | 360,000 compounds, 0.36% hits | AID 588489; in the data active = inhibition above about 35%, passing the limit was not always enough;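 note: plate controls were DMSO wells with GST-MLLE for no effect and wells lacking GST-MLLE protein for full effect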
Target sequence (P11940 whole entry, looked up, the tested form may be a part): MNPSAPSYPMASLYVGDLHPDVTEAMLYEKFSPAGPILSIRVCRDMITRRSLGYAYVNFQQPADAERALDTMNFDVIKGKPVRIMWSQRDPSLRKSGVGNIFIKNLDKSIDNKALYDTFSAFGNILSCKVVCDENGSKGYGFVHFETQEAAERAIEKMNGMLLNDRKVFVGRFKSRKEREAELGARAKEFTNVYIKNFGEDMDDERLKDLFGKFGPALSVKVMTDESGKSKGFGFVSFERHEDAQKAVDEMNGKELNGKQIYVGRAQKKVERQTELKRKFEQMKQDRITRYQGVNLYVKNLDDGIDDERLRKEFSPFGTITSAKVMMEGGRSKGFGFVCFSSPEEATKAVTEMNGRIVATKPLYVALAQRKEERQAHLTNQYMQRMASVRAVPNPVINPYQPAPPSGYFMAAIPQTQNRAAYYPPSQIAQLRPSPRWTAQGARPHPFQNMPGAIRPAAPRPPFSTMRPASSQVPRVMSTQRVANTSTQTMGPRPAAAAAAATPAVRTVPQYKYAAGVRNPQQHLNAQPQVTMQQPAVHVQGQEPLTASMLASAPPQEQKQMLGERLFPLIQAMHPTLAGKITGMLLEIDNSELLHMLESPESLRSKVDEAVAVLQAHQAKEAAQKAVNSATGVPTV
MT1-MMP act inh – inhibitors of human MT1-MMP activation; AID 651647; 360,000 compounds, 0.061% hits; GFP/RFP ratio change, % at 20 µM; HT1080 RFP-PRO-GFP cells, GFP/RFP ratio fluorescence, overnight; percent of plate control window, DMSO zero;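 active = GFP/RFP ratio change of at least 30% with cell ATP level not reduced by more than half and red fluorescence within 50% of control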
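Assay system: HT1080 RFP-PRO-GFP cells | Dosing: 20 µM single dose, 1% DMSO | Incubation: Cells overnight before dosing, compound overnight, 37 °C, 5% CO2 | Evaluation: GFP/RFP fluorescence ratio | Control set: DMSO-only wells and HT1080 RFP-L50D-GFP cell wells as references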
SKN-1 inh – inhibitors of C. elegans SKN-1. C. elegans VP596 Pgst-4::GFP/RFP ratio, acrylamide-induced, 24 h. inhibition, % at 21.8 µM. 360,000 compounds, 0.49% hits. AID 624304;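 active = interference check ratio from 0.5 to 1.5 plus GFP to RFP signal ratio inhibition reaching or exceeding a fixed threshold, cut at about 30% in these data, passing the limit was not always enough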
PABP FP inh – PABP-poly(A) binding inhibition; inhibition, % at 35 µM; 290,000 compounds, 1% hits; PABP-poly(A) RNA binding, fluorescence polarization;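 note: calls also rest on retests at 20 µM and on dose response follow-up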
eIF4H FP inh – inhibitors of RNA binding by human eIF4H; AID 2012; inhibition, % at 35 µM; 290,000 compounds, 0.94% hits; eIF4H fluorescence polarization binding assay; Q15056;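 note: calls also rest on retests at 20 µM and on dose response follow-up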
MT1-MMP act val – MT1-MMP (human) activation inhibition, single-concentration validation; HT1080 RFP-PRO-GFP cells, GFP and RFP fluorescence ratio, overnight; inhibition, % at 20 µM; 200 compounds, 10% hits; AID 652235; shares compounds with MT1-MMP act inh;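 active = inhibition of at least 50% in the primary cell screen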
Starred values were filed as active, the others as inactive; ? = inconclusive; . = not tested or not shown. Unless noted, the rule behind the calls is not given here.

SMILES | MLLE-PAM2 inh | MT1-MMP act inh | SKN-1 inh | PABP FP inh | eIF4H FP inh | MT1-MMP act val
Cc1ccc2c(c1)C(C)(C)[C@]1(C)NC(=O)CCN21 | -6.4 | 34.7* | 31.5 | -6.9 | 2.8 | 4.7
CCC(/C=C1\Oc2ccc(OC)cc2N1C)=C\c1sc2ccccc2[n+]1CCCS(=O)(=O)[O-] | -85.5 | 35.3* | 78.7 | . | . | -110.1
CN1/C(=C\C(=S)NC(=O)c2ccc([N+](=O)[O-])cc2)C(C)(C)c2ccccc21 | 5.5 | 42.2* | 22.2 | -6.5 | -12.9 | 10.7
CC1=NN(c2ccccc2)C(=O)/C1=C/C=C/c1ccc(N(C)C)cc1 | -6.4 | 54.8* | 19.2 | 10.0 | 65.2 | 46.4
C(=N\N1CCN(Cc2ccccc2)CC1)/c1ccccc1 | 4.1 | 0.0 | -2.1 | -4.5 | 4.3 | .
CN1C(=O)/C(=C\c2ccccc2OCc2ccccc2)SC1=S | -1.0 | 1.1 | 0.4 | -3.1 | -1.7 | .
Cc1cccc(NC(=O)CN(CC2CCCO2)C(=O)c2ccc(S(C)(=O)=O)cc2)c1C (stereo not given) | -4.8 | -2.0 | 9.6 | . | . | .
N/C(=N\OC(=O)c1ccco1)c1ccccc1 | 11.6 | 0.0 | 12.5 | -5.8 | -6.0 | .
CC1CC(C)CN(C(=O)c2ccc3c(c2NCCO)C(=O)c2ccccc2C3=O)C1 (stereo not given) | 8.1 | 60.0* | 36.4* | 9.7 | 5.8 | 45.4
Cc1c(C)n(C)c2ccc(C(=O)NCCc3ccco3)cc12 | -32.2 | 33.2* | 79.0 | 8.3 | 3.8 | 3.8
Cc1ccc(N(C(C)C(=O)Nc2ccc(S(=O)(=O)N3CCOCC3)cc2)S(C)(=O)=O)cc1C (stereo not given) | 5.7 | -3.5 | 11.2 | -9.4 | 2.0 | .
COC(=O)CSc1nc2ccc(C)cc2cc1C#N | 3.8 | -21.2 | -7.4 | ? | 6.4 | .
COc1cc(OC)cc(C(=O)Nc2ccc(-c3nc4ccccc4o3)cc2)c1 | -10.2 | 30.5* | -0.7 | -4.8 | -4.8 | 17.1
CN(C)c1ccc(C=c2c3ccccc3n3c2c2c([n+]3C)CCCC2)cc1 | -40.6 | 81.8* | 27.7 | . | . | 57.0*
COc1cc2ccccc2cc1C(=O)Nc1cc(C)ccn1 | -5.5 | -1.6 | 14.6 | -4.4 | -13.7 | .
CN(C)c1ccc(CNc2ncnc3sccc23)cc1 | -14.3 | 5.6 | -17.2 | -1.0 | -3.9 | .
CCOC(CNC(=O)c1cccn2c(=O)c3c(C)c(C)sc3nc12)OCC | 8.9 | 0.8 | 13.3 | -3.7 | 3.4 | .
COC(=O)c1sc(N2C(=O)C(O)=C(C(=O)c3ccc(C)o3)C2c2cc(OC)ccc2OC)nc1C (stereo not given) | -33.1 | 1.7 | 13.2 | -1.5 | -2.6 | .
Nc1nc(-c2ccccc2)c(N=Nc2cccc3ccccc23)s1 | -10.7 | 34.5* | 24.0 | -6.0 | -7.7 | 37.7
O=Nc1c(-c2c(O)[nH]c3cc(Br)ccc23)[nH]c2ccccc12 | -37.0 | 77.1* | 22.5 | -2.6 | -9.4 | 70.3*
Nc1ccc(N2CCCCC2)cc1N1CCCCC1 | 22.6 | 47.0* | -19.4 | 10.8 | 4.0 | -0.4
CCC(c1nnnn1-c1ccc2c(c1)OCCO2)N1CCN(c2ccc(F)cc2)CC1 (stereo not given) | . | 0.1 | 13.8 | . | . | .
CCOC(=O)c1c(C)[nH]c(C)c1S(=O)(=O)NCc1ccccc1OCC | 0.2 | -0.9 | -9.4 | -3.9 | -0.9 | .
Cc1cccc(CSc2nc3[nH]ncc3c(=O)[nH]2)c1 | 2.5 | 34.7* | 16.2 | 2.8 | -10.4 | 10.5
O=C(CN1CCCC1)N1CCCc2c1c(=O)oc1ccc(OCc3ccccc3)cc21 | -1.9 | 50.6* | 21.0 | 4.5 | -8.5 | 7.7
SMILES | MLLE-PAM2 inh | MT1-MMP act inh | SKN-1 inh | PABP FP inh | eIF4H FP inh | MT1-MMP act val
COc1ccc(Cn2c(CO)cnc2SCC(=O)Nc2cccc(NC(C)=O)c2)cc1 | -21.9 | 0.2 | -3.7 | 0.7 | -2.0 | .
C[n+]1ccccc1/C=N/O | 2.3 | 3.7 | -10.6 | -3.0 | 0.3 | .
CC(NC(=O)COC(=O)CN1C(=O)NC2(CCCC2)C1=O)c1ccc(F)cc1 (stereo not given) | -5.7 | 0.6 | 5.9 | . | . | .
O=c1cc2oc3cc(O)c(O)cc3c(-c3ccccc3[N+](=O)[O-])c-2cc1O | -10.7 | 40.6* | -4.5 | 34.1* | 50.5* | 51.4*
C[N+]1=C(/C=C/Nc2ccccc2Cl)C(C)(C)c2ccccc21 | -117.8 | 51.6* | 53.1 | -10.2 | ? | 15.5
CCN(CC)c1ccc(/C=C2\C(=O)N(c3nnc(C)c(=O)[nH]3)N=C2C)cc1 | -146.3 | 32.8* | 25.0 | ? | ? | 17.4
Cc1cc(N(CCO)CCO)ccc1N=Nc1cc(F)ccc1F | -7.4 | 33.0* | 29.4 | -4.0 | -14.6 | 39.0
CN1C(=O)/C(=C\c2cc(N=Nc3ccccc3)ccc2O)SC1=S | -0.1 | 31.9* | 3.9 | -8.9 | 3.8 | 82.9*
O=C(O)CC/C(=N\Nc1ccccc1[N+](=O)[O-])c1cccs1 | 14.2 | 35.5* | 8.2 | 36.8 | -4.6 | 24.6
COC(=O)C1=C(C(=O)OC)SC(=C2C(=S)C(C)(C)N(C(=O)C(C)C)c3ccccc32)S1 | 32.3 | 31.0* | 9.3 | 7.6 | -8.9 | 24.6
O=C1C=C(N2CCOCC2)c2cccc3cccc1c23 | 95.0 | 17.0 | 22.7 | . | . | .
COc1cc(C(=O)Nc2ccc(O)cc2C(=O)O)ccc1OC(C)=O | 0.2 | 36.9* | 7.9 | 9.0 | 2.7 | 2.2
Cc1cc2oc(=O)cc(CN3CCCC3)c2cc1C | -7.4 | 2.9 | 21.5 | . | . | .
CC1(C(=O)NS(=O)(=O)c2cccc(Cl)c2)CCN1C(=O)Cc1ccsc1 (stereo not given) | 5.0 | 2.3 | 15.8 | . | . | .
CCc1cc2c(NCc3ccco3)ncnc2s1 | -12.6 | 34.0* | -7.9 | 9.7 | -0.7 | 11.9
CCN(CC)c1ccc(/C=N/NC(=O)c2cccc(S(=O)(=O)Nc3ccccc3OC)c2)c(O)c1 | -74.7 | -3.1 | 1.0 | -6.2 | 1.5 | .
CCN1/C(=C2/SC(=S)N(C)C2=O)C=Cc2cc(C)ccc21 | -9.0 | 31.2* | 20.9 | . | . | 17.9
COc1ccc(C(CNC(=O)c2c(C)nn(Cc3ccc(C)cc3)c2Cl)N2CCOCC2)cc1 (stereo not given) | 7.3 | 32.0* | -1.1 | . | . | 7.8
O=C(CSc1nc2ccccc2c2c1CCCC2)N1CCOCC1 | 1.1 | -3.8 | -3.8 | 19.9 | -2.6 | .
COc1cc(CNCCSc2nnnn2C)cc(Br)c1OCc1ccc(F)cc1 | -12.8 | 3.2 | 33.9 | 2.0 | 5.7 | .
Nn1c(Nc2ccccc2)nc2sc3c(c2c1=O)CCC3 | 22.8 | -4.5 | 5.1 | 4.7 | 6.4 | .
CC(=O)c1cccc(S(=O)(=O)N2CCC(C(=O)NC3CCCC3)CC2)c1 | 0.7 | 39.7* | 3.9 | . | . | 1.1
Cc1ccc(S(=O)(=O)/N=C2\C=C(NS(=O)(=O)c3ccccc3)C(=O)c3ccccc32)c(C)c1 | 12.8 | 39.3* | -14.0 | . | . | 29.3
Nc1nc(-c2ccccc2)c(N=Nc2ccccc2Cl)s1 | 7.3 | 42.4* | 48.6* | 21.2 | -1.2 | 47.2
